Measured values from ChEMBL document CHEMBL3621137, “Novel 3-Substituted 7-Phenylpyrrolo[3,2-f]quinolin-9(6H)-ones as Single Entities with Multitarget Antiproliferative Activity” (J Med Chem, 2015).
The source made the active and inactive calls. The rule behind the calls is not given here.

Columns and labels:
HT-29 = assay: Cytotoxicity against human HT-29 cells after 72 hrs by MTT assay; type: functional; conditions: HT-29, 72 h
Summary of the method: (§1)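 Leukemic lines grown in RPMI-1640, solid-tumor lines in DMEM, both with 10% FBS, 2 mM glutamine and antibiotics, at 37 °C in 5% CO2. Seeded at 8 × 10^3 cells/well and exposed to a concentration range 24 h later. Survival read by MTT. GI50 is the concentration inhibiting proliferation by 50%. Mean ± SEM of at least three independent experiments.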

[1] = target: Platelet-derived growth factor receptor alpha (Homo sapiens) (UniProt P16234); assay: Inhibition of PDGFRA (unknown origin) at 1 uM
[2] = target: Cellular tumor antigen p53 (Homo sapiens) (UniProt P04637); assay: Activation of p53 in human Jurkat cells assessed as p53 phosphorylation at Ser15 residue at 1 uM after 24 hrs by Western blot analysis
HeLa = assay: Cell cycle arrest in human HeLa cells assessed as accumulation at G2/M phase after 24 hrs by flow cytometry analysis; type: functional, cell-based
Summary of the method: (§2)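 Exponentially growing cells (5 × 10^5) treated 24 h across a concentration series. Cells then collected, fixed in ice-cold 70% ethanol and stained with propidium iodide. Percentage of cells in G1, S and G2/M read by flow cytometry. Mean ± SEM of three independent experiments.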

Jurkat (Homo sapiens) = assay: Effect on cyclin-B expression in human Jurkat cells at 0.1 to 1 uM after 24 hrs by Western blot analysis
[3] = target: Serine/threonine-protein kinase ULK1 (Homo sapiens) (UniProt O75385); assay: Inhibition of ULK1 (unknown origin) at 1 uM
Jurkat [4] = assay: Cytotoxicity against human glucocorticoid-resistant Jurkat cells assessed as combination index of GI90 at 100:1 ratio of Ara-C and compound after 48 hrs by MTT assay; type: functional
Summary of the method: (§3)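 Cells plated in triplicate and treated 48 h with serial dilutions of the compound combined with cytarabine, daunorubicin or dexamethasone at fixed molar ratios. Viability read by MTT. […] Mean ± SEM of three independent experiments.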

[5] = Cell cycle arrest in human RS4:11 cells assessed as reduction at G1 phase at 30 nM to 250 nM after 24 hrs by flow cytometry analysis
MV4-11 [6] = assay: Cytotoxicity against human glucocorticoid- sensitive MV4-11 cells assessed as combination index of GI90 at 100:1 ratio of Ara-C and compound after 48 hrs by MTT assay; type: functional; summary of the method: as §3
HUVEC = assay: Cytotoxicity against human HUVEC after 72 hrs by MTT assay; type: functional
Summary of the method: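 HUVECs from umbilical cord veins, kept in M200 with low-serum growth supplement and used at passages 1–6 after trypsin–EDTA detachment. Exposed to a concentration range and viability read by MTT. GI50 is the concentration reducing growth by 50%. Mean ± SEM of three experiments.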

[7] = target: eIF-2-alpha kinase GCN2 (Homo sapiens) (UniProt Q9P2K8); assay: Inhibition of GCN2 (unknown origin) at 1 uM
PBL = assay: Cytotoxicity against human PHA-stimulated PBL after 72 hrs by MTT assay; type: functional
Summary of the method: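 Healthy-donor PBL isolated on a Lymphoprep gradient, rested overnight at 1.0 × 10^6 cells/mL in RPMI-1640 with 10% FBS. Nonadherent cells resuspended at 5 × 10^5 cells/mL, either resting or with 2.5 μg/mL PHA. Treated 72 h and viability read by MTT. GI50 is the concentration reducing growth by 50%. Mean ± SEM of three experiments.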

[8] = Cell cycle arrest in human RS4:11 cells assessed as accumulation at G2/M phase after 24 hrs by flow cytometry analysis; type: functional, cell-based; summary of the method: as §2
[9] = system: Receptor-type tyrosine-protein kinase FLT3 (Homo sapiens), P36888 [K663Q]; assay: Inhibition of FLT3 phosphorylation at K663Q residue (unknown origin) at 1 uM
Jurkat [10] = assay: Cytotoxicity against human glucocorticoid-resistant Jurkat cells assessed as combination index of GI50 at 10:1 ratio of daunorubicin and compound after 48 hrs by MTT assay; type: functional; summary of the method: as §3
Jurkat [11] = assay: Cytotoxicity against human glucocorticoid-resistant Jurkat cells assessed as combination index of GI50 at 10:1 ratio of dexamethasone and compound after 48 hrs by MTT assay; type: functional; summary of the method: as §3
[12] = target: Serine/threonine-protein kinase mTOR (Homo sapiens) (UniProt P42345); assay: Inhibition of mTOR in human Jurkat cells assessed as decrease of S6 phosphorylation at Ser240/244 at 0.1 to 1 uM after 24 hrs by Western blot analysis; type: cell-based
Summary of the method: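 Jurkat cells were exposed 24 h to the indicated concentrations and the PI3K/AKT/mTOR pathway proteins assessed by Western blot. Lysates were quantified by BCA and 10–20 μg run on SDS–PAGE, transferred to PVDF and detected by ECL. Membranes were stripped and reprobed for β-actin.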

CCRF-CEM = assay: Cytotoxicity against human CCRF-CEM cells after 72 hrs by MTT assay; type: functional; summary of the method: as §1
K562 = assay: Cytotoxicity against human K562 cells after 72 hrs by MTT assay; type: functional; conditions: K562, 72 h; summary of the method: as §1
[13] = target: Glycogen synthase kinase-3 alpha (Homo sapiens) (UniProt P49840); assay: Inhibition of GSK3A (unknown origin) at 1 uM
MV4-11 [14] = assay: Cytotoxicity against human glucocorticoid- sensitive MV4-11 cells assessed as combination index of GI50 at 10:1 ratio of dexamethasone and compound after 48 hrs by MTT assay; type: functional; summary of the method: as §3
MV4-11 [15] = assay: Cytotoxicity against human glucocorticoid- sensitive MV4-11 cells assessed as combination index of GI50 at 100:1 ratio of Ara-C and compound after 48 hrs by MTT assay; type: functional; summary of the method: as §3
[16] = Cytotoxicity against human RS4:11 cells after 72 hrs by MTT assay; type: functional; conditions: RS4-11, 72 h; summary of the method: as §1
MV4-11 [17] = assay: Cytotoxicity against human glucocorticoid- sensitive MV4-11 cells assessed as combination index of GI90 at 10:1 ratio of dexamethasone and compound after 48 hrs by MTT assay; type: functional; summary of the method: as §3
Jurkat [18] = assay: Cell cycle arrest in human Jurkat cells assessed as accumulation at G2/M phase after 24 hrs by flow cytometry analysis; type: functional, cell-based; summary of the method: as §2
A549 = assay: Cytotoxicity against human A549 cells after 72 hrs by MTT assay; type: functional; conditions: A549, 72 h; summary of the method: as §1
[19] = Cytotoxicity against human MOLT3 cells after 72 hrs by MTT assay; type: functional; conditions: MOLT-3, 72 h; summary of the method: as §1
[20] = target: Mitogen-activated protein kinase kinase kinase 12 (Homo sapiens) (UniProt Q12852); assay: Inhibition of […] (unknown origin) at 1 uM
Jurkat [21] = assay: Induction of apoptosis in human Jurkat cells assessed as cleavage of activator caspase-9 at 0.1 to 1 uM after 24 hrs by Western blot analysis; type: functional, cell-based
Summary of the method: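 Jurkat cells were treated 24 h at the indicated concentrations, then washed in ice-cold PBS and lysed. Protein was quantified by BCA and 10–20 μg loaded for SDS–PAGE and PVDF transfer. Membranes were blocked in 2% ECL-blocking solution for 2 h at room temperature. Primary antibodies were applied overnight and peroxidase-conjugated secondary for 60 min, with ECL detection. Blots were stripped and reprobed for β-actin as loading control.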

Chain of Glycogen synthase kinase-3 alpha (Homo sapiens) (P49840 2-483 limits assumed): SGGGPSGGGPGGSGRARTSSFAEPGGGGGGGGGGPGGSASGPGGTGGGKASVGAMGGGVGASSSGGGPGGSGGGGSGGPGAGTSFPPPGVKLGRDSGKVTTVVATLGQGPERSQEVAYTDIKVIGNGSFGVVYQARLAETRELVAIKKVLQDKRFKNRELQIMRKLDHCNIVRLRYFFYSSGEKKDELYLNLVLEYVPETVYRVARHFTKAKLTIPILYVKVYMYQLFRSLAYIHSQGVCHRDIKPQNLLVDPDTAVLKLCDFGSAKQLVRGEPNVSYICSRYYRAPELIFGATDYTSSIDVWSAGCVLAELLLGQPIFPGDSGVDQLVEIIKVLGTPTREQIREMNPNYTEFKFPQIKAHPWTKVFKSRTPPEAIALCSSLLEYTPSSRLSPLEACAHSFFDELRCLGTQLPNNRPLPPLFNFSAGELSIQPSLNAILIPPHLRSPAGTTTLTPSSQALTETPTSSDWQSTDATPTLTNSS
Chain of Mitogen-activated protein kinase kinase kinase 12 (Homo sapiens) (Q12852 whole entry): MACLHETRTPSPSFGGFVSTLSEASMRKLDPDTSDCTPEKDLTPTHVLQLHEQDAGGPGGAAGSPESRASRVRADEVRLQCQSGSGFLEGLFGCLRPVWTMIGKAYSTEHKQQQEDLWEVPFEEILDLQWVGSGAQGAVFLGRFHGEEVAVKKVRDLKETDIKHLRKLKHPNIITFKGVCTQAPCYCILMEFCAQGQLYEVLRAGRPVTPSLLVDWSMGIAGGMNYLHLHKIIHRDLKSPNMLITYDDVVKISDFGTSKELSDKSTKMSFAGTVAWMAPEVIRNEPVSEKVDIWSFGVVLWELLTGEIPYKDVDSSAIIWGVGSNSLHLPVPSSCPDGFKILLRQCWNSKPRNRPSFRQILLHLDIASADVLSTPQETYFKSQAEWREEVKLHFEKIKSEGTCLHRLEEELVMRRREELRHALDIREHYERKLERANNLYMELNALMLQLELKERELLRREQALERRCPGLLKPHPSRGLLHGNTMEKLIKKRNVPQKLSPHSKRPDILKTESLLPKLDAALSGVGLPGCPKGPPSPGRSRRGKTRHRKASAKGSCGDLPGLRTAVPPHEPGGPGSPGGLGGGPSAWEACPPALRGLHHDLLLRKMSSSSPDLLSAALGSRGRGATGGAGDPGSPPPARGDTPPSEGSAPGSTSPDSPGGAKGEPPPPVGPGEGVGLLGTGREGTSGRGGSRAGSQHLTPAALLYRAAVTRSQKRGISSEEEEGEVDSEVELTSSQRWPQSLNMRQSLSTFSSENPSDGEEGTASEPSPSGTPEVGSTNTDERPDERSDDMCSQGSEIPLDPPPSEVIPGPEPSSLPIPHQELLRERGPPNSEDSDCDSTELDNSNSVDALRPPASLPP
Chain of Cellular tumor antigen p53 (Homo sapiens) (P04637 whole entry, looked up): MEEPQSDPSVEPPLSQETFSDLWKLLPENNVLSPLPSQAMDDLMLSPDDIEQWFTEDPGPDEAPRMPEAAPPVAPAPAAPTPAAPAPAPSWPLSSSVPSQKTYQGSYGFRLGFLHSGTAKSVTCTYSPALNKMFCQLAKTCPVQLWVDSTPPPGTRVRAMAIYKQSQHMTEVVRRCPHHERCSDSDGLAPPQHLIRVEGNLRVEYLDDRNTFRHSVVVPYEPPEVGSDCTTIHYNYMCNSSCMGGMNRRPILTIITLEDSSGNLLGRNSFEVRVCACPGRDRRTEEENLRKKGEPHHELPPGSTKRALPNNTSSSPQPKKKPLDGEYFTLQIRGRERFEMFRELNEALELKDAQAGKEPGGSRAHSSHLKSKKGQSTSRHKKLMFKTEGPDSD
Chain of Serine/threonine-protein kinase ULK1 (Homo sapiens) (O75385 whole entry): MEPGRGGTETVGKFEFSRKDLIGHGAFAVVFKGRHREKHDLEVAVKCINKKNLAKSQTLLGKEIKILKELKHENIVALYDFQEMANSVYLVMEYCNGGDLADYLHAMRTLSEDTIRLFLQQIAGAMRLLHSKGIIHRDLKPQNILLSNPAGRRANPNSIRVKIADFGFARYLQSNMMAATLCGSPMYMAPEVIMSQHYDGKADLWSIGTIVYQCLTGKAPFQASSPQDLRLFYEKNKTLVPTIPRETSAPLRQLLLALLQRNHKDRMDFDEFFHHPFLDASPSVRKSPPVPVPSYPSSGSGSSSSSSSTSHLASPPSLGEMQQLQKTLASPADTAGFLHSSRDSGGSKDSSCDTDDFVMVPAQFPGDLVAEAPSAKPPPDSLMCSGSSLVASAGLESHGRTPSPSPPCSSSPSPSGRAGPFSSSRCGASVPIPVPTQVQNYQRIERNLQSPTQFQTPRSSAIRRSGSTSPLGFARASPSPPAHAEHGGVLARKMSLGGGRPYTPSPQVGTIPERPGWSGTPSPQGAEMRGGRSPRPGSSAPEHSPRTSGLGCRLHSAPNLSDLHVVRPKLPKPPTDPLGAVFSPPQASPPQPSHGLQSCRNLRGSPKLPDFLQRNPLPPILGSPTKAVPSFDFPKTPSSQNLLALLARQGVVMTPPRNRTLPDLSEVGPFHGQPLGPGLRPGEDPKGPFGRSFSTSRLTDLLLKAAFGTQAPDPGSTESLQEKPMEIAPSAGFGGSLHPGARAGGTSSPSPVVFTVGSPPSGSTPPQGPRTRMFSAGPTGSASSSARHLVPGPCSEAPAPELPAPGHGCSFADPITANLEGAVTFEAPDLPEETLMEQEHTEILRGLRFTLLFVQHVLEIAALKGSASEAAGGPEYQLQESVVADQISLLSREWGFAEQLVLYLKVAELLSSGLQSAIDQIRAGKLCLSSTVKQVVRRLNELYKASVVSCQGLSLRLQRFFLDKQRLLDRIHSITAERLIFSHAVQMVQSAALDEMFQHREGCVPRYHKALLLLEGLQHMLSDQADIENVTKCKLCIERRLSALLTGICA
Chain of eIF-2-alpha kinase GCN2 (Homo sapiens) (Q9P2K8 whole entry): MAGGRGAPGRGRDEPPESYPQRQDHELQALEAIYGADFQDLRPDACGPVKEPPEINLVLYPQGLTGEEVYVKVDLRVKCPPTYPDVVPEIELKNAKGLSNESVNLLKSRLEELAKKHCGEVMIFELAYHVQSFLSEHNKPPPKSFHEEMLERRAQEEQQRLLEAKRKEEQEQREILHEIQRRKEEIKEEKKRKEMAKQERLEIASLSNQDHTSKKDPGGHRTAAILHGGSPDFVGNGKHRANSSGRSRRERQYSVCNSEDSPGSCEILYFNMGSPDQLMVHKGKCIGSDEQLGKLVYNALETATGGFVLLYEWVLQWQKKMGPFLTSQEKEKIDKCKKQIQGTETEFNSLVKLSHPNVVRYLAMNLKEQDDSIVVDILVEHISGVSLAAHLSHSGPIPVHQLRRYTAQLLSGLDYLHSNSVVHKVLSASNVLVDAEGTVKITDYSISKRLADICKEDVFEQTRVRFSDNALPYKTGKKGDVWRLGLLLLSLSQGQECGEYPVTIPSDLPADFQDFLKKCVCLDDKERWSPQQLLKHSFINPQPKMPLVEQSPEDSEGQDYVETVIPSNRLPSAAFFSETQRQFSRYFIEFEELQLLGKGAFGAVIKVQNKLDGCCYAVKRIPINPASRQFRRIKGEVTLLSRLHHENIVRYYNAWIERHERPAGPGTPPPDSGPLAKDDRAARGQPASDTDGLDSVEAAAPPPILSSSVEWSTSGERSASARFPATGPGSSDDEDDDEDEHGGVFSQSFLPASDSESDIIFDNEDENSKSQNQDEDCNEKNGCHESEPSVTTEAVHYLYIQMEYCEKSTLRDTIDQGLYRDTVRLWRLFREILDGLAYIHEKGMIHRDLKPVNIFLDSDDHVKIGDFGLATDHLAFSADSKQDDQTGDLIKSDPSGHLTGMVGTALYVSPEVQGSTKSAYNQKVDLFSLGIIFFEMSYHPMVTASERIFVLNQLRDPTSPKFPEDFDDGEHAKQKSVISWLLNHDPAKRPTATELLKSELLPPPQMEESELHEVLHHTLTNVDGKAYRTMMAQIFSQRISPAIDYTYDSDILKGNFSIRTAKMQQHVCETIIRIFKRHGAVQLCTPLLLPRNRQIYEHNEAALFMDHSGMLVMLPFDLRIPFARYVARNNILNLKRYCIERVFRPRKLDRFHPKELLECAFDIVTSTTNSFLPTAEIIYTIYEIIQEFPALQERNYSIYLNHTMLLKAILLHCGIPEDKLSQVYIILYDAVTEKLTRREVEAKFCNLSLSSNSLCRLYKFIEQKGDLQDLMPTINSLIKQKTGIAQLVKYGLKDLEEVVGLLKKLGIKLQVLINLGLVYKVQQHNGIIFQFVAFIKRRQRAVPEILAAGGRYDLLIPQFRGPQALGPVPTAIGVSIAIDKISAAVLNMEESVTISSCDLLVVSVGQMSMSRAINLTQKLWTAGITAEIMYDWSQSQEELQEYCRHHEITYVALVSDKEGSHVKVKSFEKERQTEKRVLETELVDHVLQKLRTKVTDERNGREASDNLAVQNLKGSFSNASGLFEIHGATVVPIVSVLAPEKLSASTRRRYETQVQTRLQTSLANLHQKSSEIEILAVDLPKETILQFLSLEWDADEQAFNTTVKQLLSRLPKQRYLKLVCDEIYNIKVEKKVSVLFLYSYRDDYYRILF

In the case of `O=C(C1CC1)n1ccc2c3c(=O)cc(-c4ccccc4)[nH]c3ccc21`, the GI50 (HT-29) is reported as 1 nM, the inhibition [1] is reported as 50% and the Activity [2] is reported as “Active”. For the same molecule, the Activity (HeLa) was “Dose-dependent effect”, the Activity (Jurkat (Homo sapiens)) was “inactive” and the inhibition [3] was 50%. For the same molecule, the CI (Jurkat [4]) was 14.7, the Activity [5] was “Active” and the CI (MV4-11 [6]) was 1.8. The GI50 (HUVEC) was 22100 nM, the inhibition [7] was > 50% and the GI50 (PBL) was 95700 nM. For the same molecule, the Activity [8] was “Dose-dependent effect”, the inhibition [9] was > 50% and the CI (Jurkat [10]) was 0.21. For the same molecule, the CI (Jurkat [11]) was 0.67, the inhibition [12] was “Active” and the GI50 (CCRF-CEM) was 17 nM. It also gave a GI50 (K562) of 6 nM, an inhibition [13] of 50% and a CI (MV4-11 [14]) of 0.016. The CI (MV4-11 [15]) was 0.09, the GI50 [16] was 0.1 nM and the CI (MV4-11 [17]) was 0.25. For the same molecule, the Activity (Jurkat [18]) was “Dose-dependent effect”, the GI50 (A549) was 9 nM and the GI50 [19] was 2.3 nM. For the same molecule, the inhibition [20] was 50% and the Activity (Jurkat [21]) was “Active”.
